Results on 20 compounds are retold here after ChEMBL document CHEMBL1149077, “Synthesis and evaluation of a novel series of pseudo-cinnamic derivatives as antituberculosis agents” (2009).

In brackets after ≈: the same amount, converted by molar mass.

The subject of this assay is Mycobacterium tuberculosis. Description: Antitubercular activity against Mycobacterium tuberculosis H37Rv after 6 days by MTT reduction assay. The class given is functional. The note with it: 144 h. The method in brief:
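Strain H37Rv tested in 7H9 broth across serial twofold compound dilutions, bacilli added to each well. Incubated 6 days, then MTT (1 mg/mL) added for one further day. Formazan solubilized and absorbance read at 570 nm. MIC taken as lowest concentration inhibiting growth, with untreated bacilli serving as growth control.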
For orientation: Formazan colour is commonly taken as a measure of viable cells.

In general, MIC refers to the least concentration at which growth counts as inhibited. Regarding `COc1ccc(/C=C/C(=O)Nc2ccccn2)cc1OC`, inhibition of growth (MIC) required 125 µg/mL (≈ 440 µM). In the case of `COc1cc(/C=C/C(=O)SCCNC(C)=O)cc(OC)c1O` it was 125 µg/mL (≈ 384 µM); in that of `COc1cc(/C=C/C(=O)SCCNC(C)=O)ccc1O`, 125 µg/mL (≈ 423 µM).

Take `COc1ccc(/C=C/C(=O)SCCNC(C)=O)cc1`: 63 µg/mL (≈ 226 µM) was the least that counted as inhibitory (MIC). In turn, `COc1cc(/C=C/C(=O)NCCc2c[nH]c3ccccc23)ccc1O` yielded a minimal inhibitory concentration (MIC) of 8 µg/mL (≈ 23.8 µM). In turn, `CC(=O)NCCSC(=O)/C=C/c1ccc(O)cc1` registered an MIC of 63 µg/mL (≈ 237 µM). In turn, `CC(=O)NCCNC(=O)/C=C/c1ccc(OCC=C(C)C)cc1` gave an MIC of 63 µg/mL (≈ 199 µM). Next, `COc1ccc(/C=C/C(=O)Nc2ccccn2)cc1`: 63 µg/mL (≈ 248 µM). As for `O=C(/C=C/c1ccc(O)cc1)Sc1ccccc1`, the minimal inhibitory concentration (MIC) is 8 µg/mL (≈ 31.2 µM). In turn, `CC(C)=CCOc1ccc(/C=C/C(=O)Nc2ccccn2)cc1` came in with an MIC of 16 µg/mL (≈ 51.9 µM). Next, `CC(C)=CCC/C(C)=C/COc1ccc(/C=C/C(=O)Nc2ccccn2)cc1`: 1 µg/mL (≈ 2.66 µM); `CC(=O)NCCSC(=O)/C=C/c1ccc(OC/C=C(\C)CCC=C(C)C)cc1`: 0.6 µg/mL (≈ 1.49 µM); `CC(=O)NCCNC(=O)/C=C/c1ccc(OC/C=C(\C)CCC=C(C)C)cc1`: 0.1 µg/mL (≈ 0.26 µM). As for `COc1ccc(/C=C/C(=O)NCCNC(C)=O)cc1`, the MIC was over 500 µg/mL. `CC(C)=CCOc1ccc(/C=C/C(=O)NCCc2c[nH]c3ccccc23)cc1` showed an MIC of 63 µg/mL (≈ 168 µM). `CC(C)=CCC/C(C)=C/COc1ccc(/C=C/C(=O)NCCc2c[nH]c3ccccc23)cc1` had an MIC of 32 µg/mL (≈ 72.3 µM). In turn, `COc1cc(/C=C/C(=O)Sc2ccccc2)ccc1O` yielded an MIC of 8 µg/mL (≈ 27.9 µM). The compound `CC(=O)NCCSC(=O)/C=C/c1ccc(OCC=C(C)C)cc1` returned a minimum inhibitory concentration (MIC) of 32 µg/mL (≈ 96 µM). `COc1ccc(/C=C/C(=O)NCCc2c[nH]c3ccccc23)cc1` gave an MIC of 500 µg/mL (≈ 1560 µM). Compound `CC(=O)NCCSC(=O)/C=C/c1ccc(OC/C=C(/C)CC/C=C(/C)CCC=C(C)C)cc1` showed a minimum inhibitory concentration (MIC) of 0.6 µg/mL (≈ 1.28 µM).
